Measurements as given in ChEMBL document CHEMBL1139875, “Discovery of 4-aminobutyric acid derivatives possessing anticonvulsant and antinociceptive activities: a hybrid pharmacophore approach” (2007).
The source made the active and inactive calls. No cut-off for these calls is given here.

Legend:
Mus musculus [1] = experiment: Anticonvulsant activity in Swiss Albino mouse at 30 mg/kg, ip after 0.5 hr by MES test; format: functional, organism-based; set-up: dose 30 mg/kg
Summary of the method: (§1)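 Mice (Swiss, 20-25 g) given i.p. doses of 30, 100 and 300 mg/kg under ADD program protocols, three per group, examined at 0.5 and 4 h in MES, scPTZ, scSTY or scPIC seizure tests. Value is the minimum dose protecting half or more of the mice.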

Mus musculus [2] = experiment: Anticonvulsant activity in Swiss Albino mouse at 30 mg/kg, ip after 4 hrs by MES test; format: functional, organism-based; set-up: dose 30 mg/kg; summary of the method: as §1
Mus musculus [3] = experiment: Anticonvulsant activity in Swiss Albino mouse at 300 mg/kg, ip after 0.5 hr by scPTZ test; format: functional, organism-based; set-up: dose 300 mg/kg; summary of the method: as §1
Mus musculus [4] = experiment: Anticonvulsant activity in Swiss Albino mouse at 300 mg/kg, ip after 0.5 hr by scSTY test; format: functional, organism-based; set-up: dose 300 mg/kg; summary of the method: as §1
Mus musculus [5] = experiment: Anticonvulsant activity in Swiss Albino mouse at 300 mg/kg, ip after 4 hrs by scSTY test; format: functional, organism-based; set-up: dose 300 mg/kg; summary of the method: as §1
Mus musculus [6] = experiment: Anticonvulsant activity in Swiss Albino mouse at 300 mg/kg, ip after 0.5 hr by scPIC test; format: functional, organism-based; set-up: dose 300 mg/kg; summary of the method: as §1
Mus musculus [7] = experiment: Anticonvulsant activity in Swiss Albino mouse at 300 mg/kg, ip after 4 hrs by scPIC test; format: functional, organism-based; set-up: dose 300 mg/kg; summary of the method: as §1
Mus musculus [8] = experiment: Neurotoxicity in Swiss Albino mouse at 100 mg/kg, ip after 0.5 hr by rotarod test; format: functional, organism-based; set-up: dose 100 mg/kg
Summary of the method: (§2)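 Swiss mice (20-25 g) are trained on an accelerating rotorod (10 rpm, 3.2 cm rod), then injected i.p. at 30, 100 or 300 mg/kg, with three per group. Neurotoxicity means failure to keep equilibrium for at least 1 min in each of three trials, checked at 0.5 and 4 h. The value reported is the minimum dose affecting half or more of the mice.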

Mus musculus [9] = experiment: Neurotoxicity in Swiss Albino mouse at 100 mg/kg, ip after 4 hrs by rotarod test; format: functional, organism-based; set-up: dose 100 mg/kg; summary of the method: as §2
Mus musculus [10] = experiment: Analgesic activity in Swiss Albino mouse assessed as number of acetic acid-induced writhing per 30 min after 100 mg/kg, ip; format: functional
Summary of the method: (§3)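 Mice in groups of six dosed i.p. at 100 mg/kg, controls receiving 30% v/v PEG 400 in water. Writhing induced by i.p. 0.1 mL of 3% v/v acetic acid 1 h after drug. Writhes (abdominal stretch with at least one hind limb extended) counted over 30 min; % inhibition calculated. Mean ± SEM, Student's t test.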

Mus musculus [11] = experiment: Analgesic activity in Swiss Albino mouse assessed as inhibition of acetic acid-induced writhing responses at 100 mg/kg, ip; format: functional; summary of the method: as §3
Mus musculus [12] = experiment: Anticonvulsant activity in Swiss Albino mouse at 300 mg/kg, ip after 0.5 hr by MES test; format: functional, organism-based; set-up: dose 300 mg/kg; summary of the method: as §1
Mus musculus [13] = experiment: Anticonvulsant activity in Swiss Albino mouse at 300 mg/kg, ip after 4 hrs by MES test; format: functional, organism-based; set-up: dose 300 mg/kg; summary of the method: as §1
Mus musculus [14] = experiment: Anticonvulsant activity in Swiss Albino mouse at 100 mg/kg, ip after 0.5 hr by scSTY test; format: functional, organism-based; set-up: dose 100 mg/kg; summary of the method: as §1
Mus musculus [15] = experiment: Neurotoxicity in Swiss Albino mouse at 300 mg/kg, ip after 0.5 hr by rotarod test; format: functional, organism-based; set-up: dose 300 mg/kg; summary of the method: as §2
Mus musculus [16] = experiment: Neurotoxicity in Swiss Albino mouse at 300 mg/kg, ip after 4 hrs by rotarod test; format: functional, organism-based; set-up: dose 300 mg/kg; summary of the method: as §2
Rattus norvegicus [17] = experiment: Effect on spontaneous pain in Sprague-Dawley rat CCI model assessed as duration of paw withdrawal at 100 mg/kg, ip after 0.5 hr; format: functional; details: route intraperitoneal
Summary of the method: (§4)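 CCI rats (n = 4) dosed 100 mg/kg i.p. (vehicle 30% v/v PEG 400 in water). After 10 min acclimatization in a cage 5 cm above ground, cumulative time the ipsilateral paw was held off the floor over 5 min recorded, excluding locomotion lifts. Mean ± SEM; ANOVA/Bonferroni versus predrug.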

Rattus norvegicus [18] = experiment: Effect on spontaneous pain in Sprague-Dawley rat CCI model assessed as duration of paw withdrawal at 100 mg/kg, ip after 1 hr; format: functional; details: route intraperitoneal; summary of the method: as §4
Rattus norvegicus [19] = experiment: Effect on spontaneous pain in Sprague-Dawley rat CCI model assessed as duration of paw withdrawal at 100 mg/kg, ip after 1.5 hrs; format: functional; details: route intraperitoneal
Summary of the method: (§5)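 Unilateral CCI of sciatic nerve (Bennett and Xie) in Sprague-Dawley rats under i.p. pentobarbital sodium (65 mg/kg). Spontaneous pain is scored over 5 min after 10 min acclimatization, as cumulative time the ipsilateral paw is held off the floor. Paw lifts from locomotion or repositioning are excluded. Drug is given at 100 mg/kg i.p. with 30% v/v PEG 400 vehicle. Mean ± SEM, n = 4, compared with predrug by ANOVA/Bonferroni.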

Rattus norvegicus [20] = experiment: Effect on spontaneous pain in Sprague-Dawley rat CCI model assessed as duration of paw withdrawal at 100 mg/kg, ip after 2 hrs; format: functional; details: route intraperitoneal; summary of the method: as §5
Rattus norvegicus [21] = experiment: Anti-dynamic allodynia effect in Sprague-Dawley rat SNL model assessed as latency to paw withdrawal 100 mg/kg, ip after 0.5 hr; format: functional; details: route intraperitoneal
Summary of the method: (§6)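 Left L5 spinal nerve ligation rats, tested preoperatively and 9 days postoperatively, then given 100 mg/kg i.p. (vehicle 30% v/v PEG 400 in water). After 10 min acclimatization, plantar surface of affected paw stroked mildly with a cotton-bud; paw lift response recorded. n = 4; retested 0.5-2.5 h post-dose.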

Rattus norvegicus [22] = experiment: Anti-dynamic allodynia effect in Sprague-Dawley rat SNL model assessed as latency to paw withdrawal 100 mg/kg, ip after 1 hr; format: functional; details: route intraperitoneal; summary of the method: as §6
Rattus norvegicus [23] = experiment: Anti-dynamic allodynia effect in Sprague-Dawley rat SNL model assessed as latency to paw withdrawal 100 mg/kg, ip after 1.5 hrs; format: functional; details: route intraperitoneal; summary of the method: as §6
Rattus norvegicus [24] = experiment: Anti-dynamic allodynia effect in Sprague-Dawley rat SNL model assessed as latency to paw withdrawal 100 mg/kg, ip after 2 hrs; format: functional; details: route intraperitoneal; summary of the method: as §6
Rattus norvegicus [25] = experiment: Anti-dynamic allodynia effect in Sprague-Dawley rat SNL model assessed as latency to paw withdrawal 100 mg/kg, ip after 2.5 hrs; format: functional; details: route intraperitoneal; summary of the method: as §6
Rattus norvegicus [26] = experiment: Anti-cold allodynia effect in Sprague-Dawley rat SNL model assessed as duration of paw withdrawal 100 mg/kg, ip after 0.5 hr; format: functional; details: route intraperitoneal
Summary of the method: (§7)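 Left L5 spinal nerve ligation under pentobarbital (65 mg/kg i.p.). Allodynic rats dosed i.p. 100 mg/kg, vehicle 30% v/v PEG 400 in water. Acetone (100-200 µL) misted onto midplantar affected paw after 10 min acclimatization; paw withdrawal duration, mean of three samples at least 3 min apart; n = 4 rats.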

Rattus norvegicus [27] = experiment: Anti-cold allodynia effect in Sprague-Dawley rat SNL model assessed as duration of paw withdrawal 100 mg/kg, ip after 1 hrs; format: functional; details: route intraperitoneal; summary of the method: as §7
Rattus norvegicus [28] = experiment: Anti-cold allodynia effect in Sprague-Dawley rat SNL model assessed as duration of paw withdrawal 100 mg/kg, ip after 1.5 hrs; format: functional; details: route intraperitoneal; summary of the method: as §7
Rattus norvegicus [29] = experiment: Anti-cold allodynia effect in Sprague-Dawley rat SNL model assessed as duration of paw withdrawal 100 mg/kg, ip after 2 hrs; format: functional; details: route intraperitoneal; summary of the method: as §7
Rattus norvegicus [30] = experiment: Anti-cold allodynia effect in Sprague-Dawley rat SNL model assessed as duration of paw withdrawal 100 mg/kg, ip after 2.5 hrs; format: functional; details: route intraperitoneal; summary of the method: as §7
Rattus norvegicus [31] = experiment: Effect on spontaneous pain in Sprague-Dawley rat CCI model assessed as duration of paw withdrawal at 100 mg/kg, ip after 2.5 hrs; format: functional; details: route intraperitoneal; summary of the method: as §5
Rattus norvegicus [32] = experiment: Antihyperalgesic effects in Sprague-Dawley rat SNL model assessed as duration of paw withdrawal at 100 mg/kg, ip after 0.5 hr, ip; format: functional; details: route intraperitoneal
Summary of the method: (§8)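 L5 SNL rats (n = 4), dosed 100 mg/kg i.p. (vehicle 30% v/v PEG 400 in water). Pin-prick to midplantar ipsilateral left hindpaw; withdrawal duration, mean of three responses; ≥2 s defined abnormal. Mean ± SEM; one-way ANOVA with Bonferroni versus predrug.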

Rattus norvegicus [33] = experiment: Antihyperalgesic effects in Sprague-Dawley rat SNL model assessed as duration of paw withdrawal at 100 mg/kg, ip after 1 hr, ip; format: functional; details: route intraperitoneal; summary of the method: as §8
Rattus norvegicus [34] = experiment: Antihyperalgesic effects in Sprague-Dawley rat SNL model assessed as duration of paw withdrawal at 100 mg/kg, ip after 1.5 hrs, ip; format: functional; details: route intraperitoneal; summary of the method: as §8
Rattus norvegicus [35] = experiment: Antihyperalgesic effects in Sprague-Dawley rat SNL model assessed as duration of paw withdrawal at 100 mg/kg, ip after 2 hrs, ip; format: functional; details: route intraperitoneal; summary of the method: as §8
Rattus norvegicus [36] = experiment: Antihyperalgesic effects in Sprague-Dawley rat SNL model assessed as duration of paw withdrawal at 100 mg/kg, ip after 2.5 hrs, ip; format: functional; details: route intraperitoneal; summary of the method: as §8
Rattus norvegicus [37] = species: Rattus norvegicus; experiment: Anti-dynamic allodynic effect in Sprague-Dawley rat CCI model assessed as latency to paw withdrawal after 0.5 hr; format: functional
Summary of the method: (§9)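 Rats with sciatic nerve chronic constriction injury (pentobarbital 65 mg/kg i.p. anaesthesia), baseline and day 9 testing, then drug per randomization table. After 10 min acclimatization, affected plantar surface stroked mildly with a cotton-bud; paw lift recorded. n = 4; retested 0.5-2.5 h post-dose.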

Rattus norvegicus [38] = species: Rattus norvegicus; experiment: Anti-dynamic allodynic effect in Sprague-Dawley rat CCI model assessed as latency to paw withdrawal after 1 hr; format: functional; summary of the method: as §9
Rattus norvegicus [39] = species: Rattus norvegicus; experiment: Anti-dynamic allodynic effect in Sprague-Dawley rat CCI model assessed as latency to paw withdrawal after 1.5 hr; format: functional; summary of the method: as §9
Rattus norvegicus [40] = species: Rattus norvegicus; experiment: Anti-dynamic allodynic effect in Sprague-Dawley rat CCI model assessed as latency to paw withdrawal after 2 hr; format: functional; summary of the method: as §9
Rattus norvegicus [41] = species: Rattus norvegicus; experiment: Anti-dynamic allodynic effect in Sprague-Dawley rat CCI model assessed as latency to paw withdrawal after 2.5 hr; format: functional; summary of the method: as §9

For `O=C1NC(=O)C(c2ccccc2)(c2ccccc2)N1`, the Activity (Mus musculus [1]) was “Active”, the Activity (Mus musculus [2]) was “Active” and the Activity (Mus musculus [3]) was “inactive”. The Activity (Mus musculus [4]) was “inactive”, the Activity (Mus musculus [5]) was “inactive” and the Activity (Mus musculus [6]) was “inactive”. The Activity (Mus musculus [7]) was “inactive”, the Activity (Mus musculus [8]) was “Active” and the Activity (Mus musculus [9]) was “Active”. The Activity (Mus musculus [10]) was “inactive” and the Activity (Mus musculus [11]) was “inactive”.
With `C/C(=N\NC(=O)NCCCC(=O)O)c1ccccc1` the Activity (Mus musculus [12]) was “inactive”, the Activity (Mus musculus [13]) was “inactive” and the Activity (Mus musculus [3]) was “inactive”. The Activity (Mus musculus [14]) was “Active”, the Activity (Mus musculus [5]) was “Active” and the Activity (Mus musculus [6]) was “Active”. The Activity (Mus musculus [7]) was “Active”, the Activity (Mus musculus [15]) was “inactive” and the Activity (Mus musculus [16]) was “inactive”. The Activity (Mus musculus [10]; route intraperitoneal) was 33.7, the inhibition in vivo at 100 mg/kg (Mus musculus [11]; route intraperitoneal) was 82% and the Activity (Rattus norvegicus [17]) was 13.2 s. The Activity (Rattus norvegicus [18]) was 18.8 s, the Activity (Rattus norvegicus [19]) was 18.3 s and the Activity (Rattus norvegicus [20]) was 12.9 s. The Activity (Rattus norvegicus [21]) was 8.7 s, the Activity (Rattus norvegicus [22]) was 7.2 s and the Activity (Rattus norvegicus [23]) was 9.2 s. The Activity (Rattus norvegicus [24]) was 12.2 s, the Activity (Rattus norvegicus [25]) was 11.88 s and the Activity (Rattus norvegicus [26]) was 17.9 s. For the same compound, the Activity (Rattus norvegicus [27]) was 12.8 s, the Activity (Rattus norvegicus [28]) was 11.7 s and the Activity (Rattus norvegicus [29]) was 10.9 s. For the same compound, the Activity (Rattus norvegicus [30]) was 4.8 s, the Activity (Rattus norvegicus [31]) was 10.6 s and the Activity (Rattus norvegicus [32]) was 23.2 s. The Activity (Rattus norvegicus [33]) was 27.6 s, the Activity (Rattus norvegicus [34]) was 18.7 s and the Activity (Rattus norvegicus [35]) was 16.7 s. The Activity (Rattus norvegicus [36]) was 17.3 s, the Activity (Rattus norvegicus [37]) was 14.8 s and the Activity (Rattus norvegicus [38]) was 10.2 s. The Activity (Rattus norvegicus [39]) was 13.3 s, the Activity (Rattus norvegicus [40]) was 12.1 s and the Activity (Rattus norvegicus [41]) was 14.5 s.
